# Only some compounds are listed: those with a hit (about 1.7% of all), similar ones and a draw of the others.
# Neddyl block: inhibitors of cullin neddylation, primary screen, biochemical, TR-FRET, uHTS, NAE and Ubc12. NEDD8-conjugating enzyme Ubc12 (Homo sapiens) + NEDD8-activating enzyme E1 regulatory …. calls only at 25 µM. 360,000 compounds, 0.58% hits; in the data active = inhibition above about 36%
# IMP-1 inh-1: IMP-1 metallo-beta-lactamase inhibitors, primary screen, biochemical, epi-absorbance readout, Pseudomonas aeruginosa enzyme. purified IMP-1, nitrocefin hydrolysis, epi-absorbance fluorescence. inhibition, % at 5.6 µM. 290,000 compounds, 0.45% hits. metallo-beta-lactamase IMP-1 (Pseudomonas aeruginosa);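 active = inhibition above the mean plus 3 SD of all compounds in the same screening run, cut at about 4.5% in these data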;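 also: 0% = IMP-1 with DMSO and 100% = DMSO wells lacking enzyme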
#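 Test system: recombinant IMP-1 enzyme, purified / Medium: HEPES buffer pH 7.1 with ZnSO4 and Brij 35 / Doses: single dose, 5.6 µM / Times: 25 °C, 15 min preincubation, 25 min reaction / Detection: Epi-absorbance via hydrolysed-nitrocefin quenching of white-plate fluorescence, 480/530 nm, EDTA stop / Evaluation: percent inhibition from optical density relative to buffer-blank wells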
# procasp7 counter: procaspase-7 activators, primary screen, counter-screen for procaspase-3 activator project, biochemical, absorbance, HTS, human. recombinant procaspase-7, Ac-DEVD-pNA absorbance 405 nm; D23A/D198A/D206A triple mutant, cannot self-cleave; scale: DMSO 0, 5 µM enzyme 100. activation, % at 8.5 µM. 330,000 compounds, 0.093% hits. AID 463210, 2010;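 active = percent activation above the screen-wide mean plus 3 SD, cut at about 25% in these data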
#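 Detection: p-Nitroaniline absorbance at 405 nm, read at 0 and 120 min; system: Uncleavable procaspase-7 mutant enzyme; evaluation: % activation from two-timepoint absorbance difference, scaled to controls; times: 1 h enzyme–compound preincubation and 2 h substrate reaction, both 25 °C; buffer or medium: Zinc-free HEPES pH 7.4 with 300 mM NaCl, 0.01% Triton X-100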
# PolyA inhibitor: polyadenylation inhibitors in yeast reporter cells, primary screen, luminescence, S. cerevisiae; S. cerevisiae SKY197-pL101 polyadenylation reporter, beta-gal luminescence; efflux-impaired pdr1/pdr3 knockout yeast; score 100 = 6 SD above DMSO; 300,000 compounds, 0.02% hits; AID 1875, 2009; activity score, % at 12 µM;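 active = lowest replicate activity score at least 50, where 100 means six control SD above control mean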;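 also: yeast exposed to compound for 9 h at 30 °C; higher score means more reporter readthrough which indicates perturbed polyadenylation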
# procasp3 activ: activators of human procaspase-3 D3A mutant, primary screen, biochemical, absorbance, PC-3 D3A mutant, single concentration; recombinant procaspase-3 D3A, Ac-DEVD-pNA absorbance 405 nm; 330,000 compounds, 0.11% hits; activation, % at 8.5 µM;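 active = activation above the mean of all tested compounds plus 3 SD, cut at about 21% in these data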;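 also: 0% = DMSO alone and 100% = DMSO wells spiked with extra 5 µM PC-3 D3A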
# Target sequence (P42574 whole entry D9A/D28A/D175A): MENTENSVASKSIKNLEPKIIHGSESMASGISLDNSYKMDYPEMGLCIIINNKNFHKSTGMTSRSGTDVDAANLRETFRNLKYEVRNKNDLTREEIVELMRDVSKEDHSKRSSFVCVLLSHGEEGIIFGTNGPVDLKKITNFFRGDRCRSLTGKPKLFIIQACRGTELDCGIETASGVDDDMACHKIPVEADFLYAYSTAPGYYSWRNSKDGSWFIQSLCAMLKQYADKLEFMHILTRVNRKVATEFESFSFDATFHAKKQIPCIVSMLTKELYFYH
#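 material = Procaspase-3 D3A mutant | probe or stimulus = Ac-DEVD-pNA | compound = single dose, 8.5 µM nominal compound, 0.8% DMSO | timing = 1 h preincubation, 2 h reaction | measured by = 405 nm absorbance of p-nitroaniline, reads at 0 and 120 min | benchmarks = DMSO-only low control, 5 µM PC-3 D3A high control | repeats = singlicate, each compound tested once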
# VIM-2 inh: VIM-2 metallo-beta-lactamase inhibitors, primary screen, biochemical, epi-absorbance readout, Pseudomonas aeruginosa enzyme. 290,000 compounds, 0.89% hits. AID 1527, 2009. purified VIM-2, nitrocefin hydrolysis, epi-absorbance fluorescence. inhibition, % at 5.6 µM;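 active = inhibition above the mean of all tested compounds plus 3 SD, cutoff set per screening run, cut at about 7.5% in these data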;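 also: red hydrolysis product quenches plate fluorescence so inhibitors raise well fluorescence; 0% = enzyme with DMSO and 100% = DMSO without enzyme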
# IMP-1 inh-2: IMP-1 metallo-beta-lactamase inhibitors, confirmation, selectivity assay for selective VIM-2 inhibitor project, biochemical, epi-absorbance readout, triplicate; shares compounds with VIM-2 inh; purified IMP-1, nitrocefin hydrolysis, epi-absorbance fluorescence; inhibition, % at 5.6 µM; 1,300 tested, under 10 active; AID 1856, 2009; call rule not given here;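 also: 0% = enzyme with vehicle and 100% = vehicle without enzyme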
# VIM-2 FRET inh: VIM-2 inhibitors in FRET format, confirmation, artefact control for selective VIM-2 inhibitor project, biochemical, epi-absorbance artifact exclusion | shares compounds with VIM-2 inh | purified VIM-2, CCF2 FRET substrate hydrolysis | inhibition, % at 5.6 µM | 1,300 compounds, 23% hits;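 active = inhibition above the mean of all tested compounds plus 3 SD, cut at about 19% in these data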;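 also: 0% = VIM-2 plus DMSO and 100% = no enzyme wells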
# TEM-1 inh: TEM-1 serine beta-lactamase inhibitors, counter-screen for VIM-2 inhibitor project, biochemical, epi-absorbance, HTS; inhibition, % at 5.6 µM; Purified TEM-1, nitrocefin hydrolysis, epi-absorbance fluorescence; 1,300 compounds, 3% hits; shares compounds with VIM-2 inh;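 active = inhibition above that campaign's mean inhibition plus 3 SD, cut at about 0.46% in these data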;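 also: 0% = TEM-1 with DMSO and 100% = TEM-1 with 100 µM potassium clavulanate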
# Target sequence (P62593 whole entry, looked up): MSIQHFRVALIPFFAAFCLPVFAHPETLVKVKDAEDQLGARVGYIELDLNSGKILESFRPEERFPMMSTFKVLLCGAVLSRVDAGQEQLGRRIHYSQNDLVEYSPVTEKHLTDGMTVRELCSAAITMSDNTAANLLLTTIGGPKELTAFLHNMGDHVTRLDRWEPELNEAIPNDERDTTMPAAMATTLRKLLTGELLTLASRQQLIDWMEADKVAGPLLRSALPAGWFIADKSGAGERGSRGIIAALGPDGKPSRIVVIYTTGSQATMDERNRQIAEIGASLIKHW
# VIM-2 confirm 2: VIM-2 metallo-beta-lactamase inhibitors, confirmation, biochemical, epi-absorbance, hits shared with IMP-1 screen; 1,300 compounds, 96% hits; inhibition, % at 5.6 µM; purified VIM-2, nitrocefin hydrolysis; shares compounds with VIM-2 inh;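 active = inhibition of the VIM-2 beta-lactamase enzyme above about 11% from the earlier first-round screen, limit read from the data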;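 also: 0% = VIM-2 with DMSO and 100% = buffer wells without enzyme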
# * hit, by the source's call; i = inactive; ? = inconclusive; / = no result shown.
SMILES,Neddyl block,IMP-1 inh-1,procasp7 counter,PolyA inhibitor,procasp3 activ,VIM-2 inh,IMP-1 inh-2,VIM-2 FRET inh,TEM-1 inh,VIM-2 confirm 2
Cc1ccc(S(=O)(=O)N2CCN(C(=O)COC(=O)CCOc3ccccc3C)CC2)cc1,i,/,10.8,-4.6,3.9,/,/,/,/,/
CN1CCN(C(=O)CSc2nc3c(c(=O)n(C)c(=O)n3C)n2C)CC1,i,-1.9,-3.2,11.6,3.6,75.5*,-3.6,1.9,-7.2,78.7*
O=c1[nH]cnc2c1sc1nc(-c3ccccc3)c3c(c12)CCCC3,i,-1.1,-6.8,4.9,12.4,-3.1,/,/,/,/
COc1ccc(Cc2nnc(NC(=O)C3CCCO3)s2)cc1OC (stereo unspecified),i,-1.8,-9.2,-1.6,-5.2,56.0*,-2.2,-0.5,-1.7,6.3
COc1ccc(Nc2nc(N3CCCC3)c3ccccc3n2)cc1,i,-2.5,8.0,-16.6,2.9,18.6*,-2.2,-6.5,-4.3,35.1*
COc1ccc(/C=C2/SC(=S)N(CCCC(=O)N3CCN(C)CC3)C2=O)cc1,i,0.9,-27.3,-8.7,-2.9,17.5*,-2.1,4.0,-6.5,31.4*
Cc1cc(OCC(=O)NC2CC(C)(C)NC(C)(C)C2)c2c(C)c(C)c(=O)oc2c1,/,0.9,-3.9,1.3,-3.8,13.5*,-3.9,2.1,-6.8,17.6*
CN(C(=O)CSc1nnc2n1CCCCC2)C1(C#N)CCCCC1,i,/,-4.9,/,10.1,/,/,/,/,/
CCOc1ccc2nc(C)cc(Nc3ccc4c(c3)OCCO4)c2c1,i,-2.6,7.4,-2.8,10.9,18.1*,-3.1,-1.2,-4.6,31.2*
CN(C)CCCSc1nc(-c2ccccc2)nc2c1CCC2,i,0.5,5.4,11.5,6.3,34.5*,-2.4,2.7,-7.1,56.8*
CCOC(=O)C1CCN(C(=O)Cn2nc(C)n3c(cc4cc(C)ccc43)c2=O)CC1,i,-1.8,-1.0,-1.4,-3.4,1.1,/,/,/,/
Cc1cc(C)nc(N2CCC(C(=O)Nc3ccc4c(c3)OCO4)CC2)n1,i,-4.6,-1.1,-18.9,2.4,-1.2,/,/,/,/
NC(=O)C1CCN(Cc2ccc(OCc3ccccc3)cc2)CC1,i,-2.5,4.9,-5.5,-0.4,-4.4,/,/,/,/
C=CCOc1ccc2ccccc2c1CNn1c(C)n[nH]c1=S,i,-1.6,-6.8,-14.3,-14.1,16.8*,-4.1,32.6*,-5.8,20.0*
COCC(C)NC(=O)c1cc2cccc([N+](=O)[O-])c2[nH]1 (stereo unspecified),i,-3.6,6.7,9.1,0.4,21.2*,-3.5,39.1*,-5.3,23.2*
CN(C(=O)CN1C(=O)NC(C)(c2cccc(Br)c2)C1=O)C1CCCCC1 (stereo unspecified),i,/,-7.3,/,12.6,/,/,/,/,/
COc1ccc(CCn2c(=N)c(C(=O)NCCN3CCOCC3)cc3c(=O)n4cccc(C)c4nc32)cc1OC,i,-2.6,-1.6,8.7,-6.3,19.4*,-2.8,0.1,-5.7,27.1*
Cc1c(Cc2ccccc2)c(=O)oc2cc(OCC(=O)N3CCC(C(N)=O)CC3)ccc12,/,-0.9,9.0,2.8,8.3,2.2,/,/,/,/
CCNCc1cc(Br)c(OCC(=O)Nc2ccccc2)c(OC)c1,i,-1.7,2.1,16.0,-1.0,2.0,/,/,/,/
Cc1cc(C(=O)N/N=C/c2c(C)[nH]c3ccccc23)n[nH]1,i,-3.3,1.5,-3.0,0.1,-1.6,/,/,/,/
CCCN1CCN(CCCNC(=O)C(CC)n2nc(C)c3sc4ccccc4c3c2=O)CC1 (stereo unspecified),i,-2.5,-1.8,3.1,0.3,0.9,/,/,/,/
CC(C)=N/N=C(/c1ccc([N+](=O)[O-])cc1)C12CN3CN(CN(C3)C1)C2,i,-1.1,7.7,-12.5,-11.5,-5.7,/,/,/,/
Cc1c(Cl)c(-c2n[nH]c(=S)n2-c2ccc(F)cc2)nn1C,i,-3.0,2.7,-0.2,-7.1,16.2*,-2.1,42.1*,-4.3,29.7*
CC(C)CC(c1nnnn1CC1CCCO1)N1CCN(Cc2ccc3c(c2)OCO3)CC1 (stereo unspecified),i,-3.7,4.9,3.9,-9.9,-2.6,/,/,/,/
NNC(=O)COc1ccc(-c2nccc(-c3ccc(F)cc3)n2)cc1,i,-1.3,8.8,20.3,-2.9,-0.8,/,/,/,/
SMILES,Neddyl block,IMP-1 inh-1,procasp7 counter,PolyA inhibitor,procasp3 activ,VIM-2 inh,IMP-1 inh-2,VIM-2 FRET inh,TEM-1 inh,VIM-2 confirm 2
COc1cc(/C=C2\SC(=S)N(CCC(=O)N3CCN(C)CC3)C2=O)cc(OC)c1OC,i,1.9,-14.8,-0.3,-21.8,15.4*,-1.6,1.2,-6.1,25.1*
c1ccc(-n2ncc3c(NCc4ccccn4)ncnc32)cc1,i,-3.1,3.1,-20.7,1.0,-1.6,/,/,/,/
CCOC(=O)c1cnc2c(C)c(Cl)ccc2c1NCCCN1CCOCC1,i,-0.5,-5.1,7.2,-6.0,16.4*,0.0,1.4,-1.1,24.9*
Cc1ccc(-c2csc(=Nc3cccnc3)n2CCCN2CCCC2=O)cc1C,i,-0.9,-1.4,8.9,-4.0,0.8,/,/,/,/
CCCCNc1cc(=O)oc2ccccc12,i,-2.3,-3.9,?,4.2,-2.2,/,/,/,/
O=C1C(=O)N(Cc2cccnc2)C(c2ccccn2)/C1=C(/O)c1ccccc1 (stereo unspecified),i,-0.1,-13.2,17.1,-0.8,44.3*,-3.6,61.7*,-3.8,50.4*
CCc1cc(=O)oc2c(C)c(OCC(=O)N3CCC[C@@H]3C(=O)O)ccc12,/,-2.1,3.3,11.8,8.7,22.8*,-3.0,38.7*,-6.7,29.1*

# Compound activity (PubChem)
